TAAR1 antag: human TAAR1 antagonism; 360,000 compounds, 1.5% hits; inhibition, % at 3 µM; Q96RJ0; AID 624466; CHO RD-HGA16 TAAR1, Fluo-8 calcium fluorescence, antagonist;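 active means inhibition above a per-plate cutoff, the mean inhibition of test compounds on that plate plus 3 SD, cut at about 49% in these data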
Target sequence (Q96RJ0 whole entry, looked up): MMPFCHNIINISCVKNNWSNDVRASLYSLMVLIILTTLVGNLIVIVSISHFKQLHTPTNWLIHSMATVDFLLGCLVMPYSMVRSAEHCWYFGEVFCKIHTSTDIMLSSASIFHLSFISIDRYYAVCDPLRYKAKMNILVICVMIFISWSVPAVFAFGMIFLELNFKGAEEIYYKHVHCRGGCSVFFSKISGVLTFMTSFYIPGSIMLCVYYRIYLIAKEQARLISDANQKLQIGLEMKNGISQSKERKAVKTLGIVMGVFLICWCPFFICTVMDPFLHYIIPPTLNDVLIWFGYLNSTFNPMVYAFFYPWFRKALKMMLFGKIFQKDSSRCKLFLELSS
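System: RD-HGA16 CHO cells with stable hTAAR1 and Gα16 | Probe or stimulus: EC80 β-phenethylamine stimulus | Dosing: 3 µM, single point | Times: Dye loading 75 min at 37 °C, then 30 min room temperature | Measured by: Fluo-8 calcium-sensitive fluorescence | Read-out basis: % inhibition of agonist calcium response | Replicates: n of 1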
MC4R antagonist: blocks human MC4R cAMP signaling; 360,000 compounds, 0.48% hits; MC4R-expressing cells, MTII-stimulated cAMP, LANCE TR-FRET; AID 540295; inhibition, % at 6.5 µM;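 active means inhibition above its plate's cutoff, the mean of tested wells on that plate plus 3 SD, cut at about 29% in these data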
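System: U2OS-MC4R stable cell line; Technique: Eu-cAMP/anti-cAMP TR-FRET, emission 671 nm; Repeats: single well per compound; Also added: Melanotan II; Dosing: one concentration, 6.5 µM nominal; Schedule: 30-min compound, 1-h challenge, 1-h detection, room temperature.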
m5-HT2A agonist: mouse HTR2A agonism via beta-arrestin recruitment; AID 624169; activation, % at 7.6 µM; 360,000 compounds, 0.66% hits; P35363; CHO-K1 mHTR2A beta-arrestin complementation, luminescence; percent of 30 µM serotonin response;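 active means activation above a run cutoff, the mean activation of all tested compounds plus 3 SD, cut at about 14% in these data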
TAAR1 ag: agonists of human TAAR1 | activation, % at 3 µM | 360,000 compounds, 0.99% hits | Q96RJ0 | CHO RD-HGA16 TAAR1, Fluo-8 calcium fluorescence; vehicle wells 0%, saturating PEA agonist 100%;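 active means activation above the mean activation of all test compounds in the run plus 3 SD, cut at about 38% in these data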
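Repeats: no replicates (n 1) | Material: CHO-derived RD-HGA16 cells with stable Gα16 and human TAAR1 | Technique: Kinetic Fluo-8 calcium fluorescence | Schedule: 17-24 h seeding, 75 min 37 °C dye, 30 min RT | Evaluation: % activation from peak over basal fluorescence ratio, DMSO-to-PEA scaled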
B2AR ag: agonists of human beta-2 adrenergic receptor inducing internalization; P07550; Am2.2-beta2AR cells, FAP receptor internalization, flow cytometry; response, % (test concentration not listed); 340,000 compounds, 0.43% hits; AID 504454;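 active means response above a set limit, near 3 SD of response in nonfluorescent compounds, cut at about 42% in these data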
MC4R barr agon: human MC4R agonism via beta-arrestin; U2OS MC4R beta-arrestin complementation, luminescence; percent of melanotan II response, DMSO zero; 360,000 compounds, 0.98% hits; P32245; activation, % at 8.9 µM; AID 540308;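 active means activation above a per-plate cutoff, the mean activation of sample wells on that plate plus 3 SD, cut at about 8% in these data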
MC4R barr conf: human MC4R beta-arrestin agonism confirmation. shares compounds with MC4R barr agon. U2OS MC4R beta-arrestin recruitment, luminescence; scaled DMSO 0%, Melanotan II 100%. activation, % at 8.9 µM. 2,400 compounds, 31% hits. AID 602192;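 active means mean activation across replicates above the hit cutoff set in the earlier primary screen, cut at about 8% in these data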
MOR DOR agonist: counter-screen for MC4R agonists: agonists of mu-delta opioid heterodimer; shares compounds with MC4R barr agon; U2OS PathHunter beta-arrestin, beta-gal luminescence; percent of deltorphin B response, DMSO zero; activation, % at 9.2 µM; 2,400 compounds, 5.8% hits;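 active means mean activation across replicates exceeds the hit threshold derived in the earlier primary screen, cut at about 18% in these data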
A number is an active result; i = inactive; nt = no result given. A selection: hits, their analogues and other compounds. The true share with any hit is near 4.3%.

SMILES	TAAR1 antag	MC4R antagonist	m5-HT2A agonist	TAAR1 ag	B2AR ag	MC4R barr agon	MC4R barr conf	MOR DOR agonist
CCn1nc(NC(=O)c2ccncc2)c2cc3cccc(C)c3nc21	i	i	i	i	i	i	nt	nt
CCCc1cc(-c2[nH]ncc2-c2ccc3c(c2)OCCCO3)c(O)cc1O	i	i	i	i	i	12	11	i
CCOC(=O)Cc1n[nH]c(=O)c2ccccc12	i	i	i	i	i	i	nt	nt
O=C(Nc1ccc(Cl)cc1)N1CCC(c2nc(-c3cccs3)no2)CC1	i	i	i	i	i	i	nt	nt
COc1ccc(-c2cc(-c3ccccc3)nc(Cl)n2)cc1OC	i	i	i	i	i	13	i	i
C=C(C)COc1ccc(-c2nc(N)ncc2-c2ccc(OC)cc2)c(O)c1	i	nt	nt	i	nt	nt	nt	nt
CCOc1cccc(C(=O)NC2=NCCS2)c1	i	i	i	i	i	i	nt	nt
CCOC(=O)C1=CCN(S(=O)(=O)c2cccc(Cl)c2)C1c1ccc(Cl)cc1 (centres undefined)	i	nt	nt	i	nt	nt	nt	nt
CCc1cccc(CC)c1NC(=O)COC(=O)C1(c2ccc(Cl)cc2)CCCC1	i	i	i	i	i	i	nt	nt
O=C(COc1ccc(Cl)cc1Cl)NC(=O)c1ccccc1	i	i	i	i	i	10.4	i	i
C[C@@H]1O[C@@H](O[C@@H]2[C@@H](O)[C@H](OCCc3ccc(O)c(O)c3)O[C@H](CO)[C@H]2OC(=O)/C=C/c2ccc(O)c(O)c2)[C@H](O)[C@H](O)[C@H]1O	i	i	i	i	i	i	nt	nt
c1ccc(Nc2nc3ccccc3n3nnnc23)cc1	i	i	i	i	i	i	nt	nt
COc1ccccc1-c1cc(NC=O)c2ncc(-c3cccc(C(C)=O)c3)n2c1	50	i	i	i	nt	9.9	14	i
Cc1ccccc1C(=O)Oc1ccc2ccc(O)cc2c1	i	i	i	i	i	i	nt	nt
C#CCOc1ccc(/C=C2\SC(=S)N(Cc3cccnc3)C2=O)cc1	i	i	i	i	i	13	i	i
C[C@@H]1COc2cc(NCCO)ccc2S(=O)(=O)N1	i	nt	nt	i	nt	nt	nt	nt
Cc1nn(C)c(C(=O)NNC(=S)NCc2ccco2)c1Cl	i	i	i	i	i	i	nt	nt
O=[N+]([O-])c1ccc(Sc2nc3ccccc3[nH]2)c(Cl)c1	i	nt	nt	i	nt	nt	nt	nt
COc1ccccc1CCNC(=O)Cn1ccc2cc(S(=O)(=O)N3CCC(C)CC3)ccc21	i	i	i	i	i	i	nt	nt
O=C(Nc1ccc(Cl)cc1)OCC12COCN1COC2	i	nt	nt	i	nt	nt	nt	nt
COc1ccc(N2C(=S)N=C(Nc3cccc(C)c3)C23CCCCC3)cc1	i	i	i	i	i	23.7	9.6	i
CC(=O)c1ccc(OCc2cc(C(=O)NCCc3ccc(Cl)cc3)no2)cc1	i	i	i	i	i	14	i	i
COc1ccccc1C(=O)NC(=S)Nc1ccc(NC(=O)c2cccs2)cc1	i	i	i	i	i	27	i	i
Cc1cc(C)nc(SCC(=O)Nc2ncc(Cc3cccc(Cl)c3)s2)n1	i	i	i	i	i	16.4	i	i
COc1ccccc1N1CCN(S(=O)(=O)c2cccc(F)c2)CC1	i	i	i	i	i	i	nt	nt
Cc1ccc(C)c(OCC(=O)Nc2nonc2NC(=O)COc2cc(C)ccc2C)c1	i	i	i	i	i	19	i	i
O=C(COC(=O)/C=C/c1cccc(C(F)(F)F)c1)NC(=O)NCc1ccco1	i	i	i	i	i	15	i	i
O=c1c2cc(F)ccc2sn1-c1ccccc1Cl	i	i	i	i	nt	i	nt	nt
Cc1cccc(N(CC(=O)NCCSc2ccccn2)S(=O)(=O)c2ccccc2)c1	i	i	i	i	i	i	nt	nt

Assay outcomes from PubChem.
